Measured values: ChEMBL document CHEMBL3046895, “Molecular mechanism of enantioselective inhibition of acetolactate synthase by imazethapyr enantiomers” (J Agric Food Chem, 2010)
Calls of active or inactive are those of the source. The calls are words filed in the database; no cut-off is given here.

Key:
Assay type in all cases: protein assay
[1] = biological target: T1, Acetolactate synthase (Zea mays) (UniProt Q41768+Q41769); assay: Inhibition of in vitro ALS activity in first leaf of the plant grew out Zea mays (maize) seedlings measured at 520 OD/ mg of protein/hr at 800 ug/L at 37 degC
Outline: (§1)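 Maize seedlings were treated in vivo, once the first leaf emerged, with herbicide in distilled water at 0, 100, 200, 400 and 800 μg L-1. Uppermost-expanded leaves were harvested 24 h later. ALS was extracted, precipitated with 50% (NH4)2SO4 at 4 °C, and assayed with 30 mM pyruvate, TPP and FAD at pH 7 for 1 h at 37 °C. Acetoin was read at A520 and normalised to Coomassie protein.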

[2] = biological target: T1, Acetolactate synthase (Zea mays); assay: Inhibition of in vitro ALS activity of Zea mays (maize) at 200 ug/L at 37 degC
Outline: (§2)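 ALS came from uppermost-expanded leaves of 5-day maize seedlings, using a 50% (NH4)2SO4 pellet. Inhibitor was dried from acetone in the tubes at 0, 0.04, 0.2, 1, 5 and 25 mg L-1. The assay used 30 mM pyruvate, 1 mM MgCl2, 1 mM TPP, 20 μM FAD and 50 mM K-phosphate at pH 7, run for 1 h at 37 °C. It was stopped with H2SO4, decarboxylated for 15 min at 60 °C, developed with creatine/α-naphthol, and read at A520.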

[3] = biological target: T1, Acetolactate synthase (Zea mays); assay: Inhibition of in vitro ALS activity in first leaf of the plant grew out Zea mays (maize) seedlings measured at 520 OD/ mg of protein/hr at 100 ug/L at 37 degC; outline: as §1
[4] = biological target: T1, Acetolactate synthase (Zea mays); assay: Inhibition of in vitro ALS activity in first leaf of the plant grew out Zea mays (maize) seedlings measured at 520 OD/ mg of protein/hr at 400 ug/L at 37 degC; outline: as §1
[5] = biological target: T1, Acetolactate synthase (Zea mays); assay: Inhibition of in vitro ALS activity in first leaf of the plant grew out Zea mays (maize) seedlings measured at 520 OD/ mg of protein/hr at 200 ug/L at 37 degC; outline: as §1
[6] = biological target: T1, Acetolactate synthase (Zea mays); assay: Inhibition of in vitro ALS activity of Zea mays (maize) at 25 mg/L at 37 degC; outline: as §2

T1 sequence (Q41768 whole entry, looked up): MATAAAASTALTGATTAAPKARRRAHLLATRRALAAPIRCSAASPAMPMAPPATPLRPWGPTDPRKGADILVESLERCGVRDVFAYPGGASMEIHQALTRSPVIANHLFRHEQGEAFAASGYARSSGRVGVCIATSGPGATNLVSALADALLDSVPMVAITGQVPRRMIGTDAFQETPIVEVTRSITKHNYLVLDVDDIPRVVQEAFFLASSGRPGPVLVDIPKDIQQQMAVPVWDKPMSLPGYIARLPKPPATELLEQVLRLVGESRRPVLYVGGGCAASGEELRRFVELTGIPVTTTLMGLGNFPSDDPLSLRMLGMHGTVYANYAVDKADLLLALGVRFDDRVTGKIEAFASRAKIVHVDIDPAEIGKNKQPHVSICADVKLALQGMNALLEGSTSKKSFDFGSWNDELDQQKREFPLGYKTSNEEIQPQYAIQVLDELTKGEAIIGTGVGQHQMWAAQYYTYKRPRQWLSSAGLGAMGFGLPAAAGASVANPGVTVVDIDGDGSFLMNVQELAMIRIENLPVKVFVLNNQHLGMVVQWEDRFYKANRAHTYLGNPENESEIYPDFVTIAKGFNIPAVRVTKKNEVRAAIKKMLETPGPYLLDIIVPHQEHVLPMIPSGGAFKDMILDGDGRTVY
T1 sequence (Q41769 whole entry, looked up): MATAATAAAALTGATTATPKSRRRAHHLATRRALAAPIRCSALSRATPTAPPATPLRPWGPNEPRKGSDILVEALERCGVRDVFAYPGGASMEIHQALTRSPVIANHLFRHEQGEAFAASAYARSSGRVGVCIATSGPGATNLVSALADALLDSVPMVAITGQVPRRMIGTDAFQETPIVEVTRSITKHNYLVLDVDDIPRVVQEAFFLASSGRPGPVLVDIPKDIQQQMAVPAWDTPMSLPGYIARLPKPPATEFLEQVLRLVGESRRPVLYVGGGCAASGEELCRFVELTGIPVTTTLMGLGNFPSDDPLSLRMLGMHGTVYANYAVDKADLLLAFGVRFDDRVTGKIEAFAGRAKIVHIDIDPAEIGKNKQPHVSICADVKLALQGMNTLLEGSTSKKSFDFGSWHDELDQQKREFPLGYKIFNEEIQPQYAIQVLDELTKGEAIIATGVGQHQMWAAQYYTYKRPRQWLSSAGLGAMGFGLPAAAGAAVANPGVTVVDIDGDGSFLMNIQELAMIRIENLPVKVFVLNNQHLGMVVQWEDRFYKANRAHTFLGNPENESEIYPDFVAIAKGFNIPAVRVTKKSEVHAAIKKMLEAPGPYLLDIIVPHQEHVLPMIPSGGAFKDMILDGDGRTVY

| SMILES | OD [1] | inhibition [2] | OD [3] | OD [4] | OD [5] | inhibition [6] |
| --- | --- | --- | --- | --- | --- | --- |
| CCc1cnc(C2=N[C@@](C)(C(C)C)C(=O)N2)c(C(=O)O)c1 | 2.06 h⁻¹ | 3.8% | 7.96 h⁻¹ | 3.18 h⁻¹ | 6.34 h⁻¹ | Active |
| CCc1cnc(C2=N[C@](C)(C(C)C)C(=O)N2)c(C(=O)O)c1 | 0.97 h⁻¹ | 28.9% | 7.14 h⁻¹ | 1.56 h⁻¹ | 3.39 h⁻¹ | Active |
| CCc1cnc(C2=NC(C)(C(C)C)C(=O)N2)c(C(=O)O)c1 (racemic) | 1.9 h⁻¹ | 19.8% | 7.6 h⁻¹ | 2.26 h⁻¹ | 4.41 h⁻¹ | Active |
